Measurements reported in ChEMBL document CHEMBL3085652, “Synthesis and antiproliferative activity of α-branched α,β-unsaturated ketones” (2013).

How the values were obtained:
Type in all cases: functional
[1] = system: T47D; test: Growth inhibition of human T47D cells after 48 hrs by SRB assay
Procedure, shortened: (§1)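 Cells from an academic source, kept in 25 cm² flasks in RPMI 1640 with 5% heat-inactivated fetal calf serum. Dosing began day 1 after plating, in triplicate at several dilutions across […]. Vehicle controls got DMSO 0.25% v/v. After 48 h exposure, cells were fixed with ice-cold 50% w/v TCA for 60 min at 4 °C and stained by SRB. OD was read at 492 nm, corrected for medium-only background, and GI50 was derived from dose-response data.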

[2] = system: WiDr; test: Growth inhibition of human WiDr cells after 48 hrs by SRB assay; procedure, shortened: as §1
[3] = Growth inhibition of human HBL100 cells after 48 hrs by SRB assay; conditions: HBL-100, 48 h; procedure, shortened: as §1
[4] = system: HeLa; test: Growth inhibition of human HeLa cells after 48 hrs by SRB assay; procedure, shortened: as §1
[5] = system: SW1573; test: Growth inhibition of human SW1573 cells after 48 hrs by SRB assay; conditions: SW1573, 48 h; procedure, shortened: as §1

SMILES	GI50 [1]	GI50 [4]	GI50 [5]	GI50 [2]	GI50 [3]
O=C(/C=C/C1CCCCC1)c1ccccc1	15 µM	21 µM	10 µM	21 µM	18 µM
O=C(/C=C/c1ccc(Cl)cc1Cl)c1ccccc1	14 µM	18 µM	12 µM	20 µM	17 µM
O=C(/C(=C/C1CCCCC1)CCl)c1ccccc1	29 µM	30 µM	23 µM	22 µM	22 µM
O=C(/C(=C/c1ccc(Cl)cc1)CCl)c1ccccc1	17 µM	22 µM	3.9 µM	19 µM	3.2 µM
O=C(/C(=C/c1ccc(Cl)cc1Cl)CCl)c1ccccc1	6.3 µM	15 µM	3.8 µM	13 µM	3.1 µM
O=C(/C(=C/C1CCCCC1)c1ccccc1)c1ccccc1	39 µM	47 µM	29 µM	34 µM	57 µM
O=C(/C(=C\C1CCCCC1)c1ccccc1)c1ccccc1	74 µM	63 µM	64 µM	64 µM	59 µM
O=C(/C(=C\c1ccc(Cl)cc1Cl)c1ccccc1)c1ccccc1	52 µM	47 µM	41 µM	46 µM	> 100 µM
CC(=O)OC/C(=C\C1CCCCC1)C(=O)c1ccccc1	22 µM	21 µM	19 µM	21 µM	21 µM
CCC(/C=C(\COC(C)=O)C(=O)c1ccccc1)CC	89 µM	50 µM	77 µM	52 µM	> 100 µM
C=C(C/C(=C\c1ccccc1)C(=O)c1ccccc1)C(=O)c1ccccc1	15 µM	19 µM	3 µM	18 µM	10 µM
C=C(C/C(=C\c1ccc(Cl)cc1)C(=O)c1ccccc1)C(=O)c1ccccc1	19 µM	22 µM	6.1 µM	20 µM	17 µM
C=C(C/C(=C\c1ccc(F)cc1)C(=O)c1ccccc1)C(=O)c1ccccc1	15 µM	18 µM	3.5 µM	19 µM	14 µM
C=C(C/C(=C\c1ccc(OC)cc1)C(=O)c1ccccc1)C(=O)c1ccccc1	0.37 µM	0.32 µM	0.45 µM	0.47 µM	0.53 µM
O=C(OC/C(=C\C1CCCCC1)C(=O)c1ccccc1)c1ccccc1	20 µM	24 µM	17 µM	19 µM	23 µM
CC(=O)OC/C(=C\C1CCCCC1)C(=O)c1ccc(Cl)cc1	18 µM	24 µM	18 µM	21 µM	31 µM
CC(=O)OC/C(=C\c1ccc(Cl)cc1)C(=O)c1ccc(Cl)cc1	5.4 µM	19 µM	3.4 µM	18 µM	4 µM
CC(=O)OC/C(=C/c1ccc(Cl)cc1)C(=O)c1ccc(Cl)cc1	12 µM	5.7 µM	5.3 µM	17 µM	16 µM
C=C(C/C(=C\c1ccc(Cl)cc1)C(=O)c1ccc(Cl)cc1)C(=O)c1ccc(Cl)cc1	17 µM	21 µM	5.3 µM	24 µM	16 µM
CC(=O)OC/C(=C\c1ccc(Cl)cc1Cl)C(=O)c1ccc(Cl)cc1	5.2 µM	4.6 µM	3.4 µM	8.1 µM	3.2 µM
CC(=O)OC/C(=C/c1ccc(Cl)cc1Cl)C(=O)c1ccc(Cl)cc1	20 µM	19 µM	21 µM	20 µM	22 µM
COc1cc([C@@H]2c3cc4c(cc3[C@@H](O[C@@H]3O[C@@H]5CO[C@@H](C)O[C@H]5[C@H](O)[C@H]3O)[C@H]3COC(=O)[C@H]23)OCO4)cc(OC)c1O [ETOPOSIDE]	22 µM	3.3 µM	15 µM	23 µM	1.4 µM

Now from value to molecule, other results behind:

GI50 [1]	GI50 [4]	GI50 [5]	SMILES	GI50 [2]	GI50 [3]
18 µM	23 µM	3.6 µM	O=C(/C(=C/c1ccccc1)CCl)c1ccccc1	18 µM	12 µM
16 µM	20 µM	4.8 µM	CC(=O)OC/C(=C\c1ccccc1)C(=O)c1ccccc1	17 µM	17 µM
5.3 µM	3.2 µM	2.6 µM	CC(=O)OC/C(=C\c1ccc(Cl)cc1)C(=O)c1ccccc1	4.8 µM	2.3 µM
14 µM	25 µM	4.2 µM	CC(=O)OC/C(=C\c1ccc(F)cc1)C(=O)c1ccccc1	13 µM	17 µM
19 µM	24 µM	14 µM	CC(=O)OC/C(=C/c1ccccc1Cl)C(=O)c1ccccc1	22 µM	21 µM
17 µM	20 µM	14 µM	CC(=O)OC/C(=C\c1ccccc1Br)C(=O)c1ccccc1	21 µM	22 µM
18 µM	19 µM	21 µM	CC(=O)OC/C(=C/c1ccccc1Br)C(=O)c1ccccc1	18 µM	21 µM
18 µM	22 µM	6.1 µM	CC(=O)OC/C(=C\c1ccccc1F)C(=O)c1ccccc1	19 µM	17 µM
14 µM	20 µM	3.5 µM	C=C(C/C(=C\c1ccccc1F)C(=O)c1ccccc1)C(=O)c1ccccc1	17 µM	15 µM
9.5 µM	16 µM	3.5 µM	CC(=O)OC/C(=C\c1ccc(Cl)cc1Cl)C(=O)c1ccccc1	14 µM	3.1 µM
20 µM	22 µM	22 µM	CC(=O)OC/C(=C/c1ccc(Cl)cc1Cl)C(=O)c1ccccc1	19 µM	23 µM
16 µM	26 µM	3.8 µM	CC(=O)OC/C(=C\c1ccc([N+](=O)[O-])cc1)C(=O)c1ccccc1	23 µM	10 µM
36 µM	36 µM	32 µM	CC(=O)OC/C(=C/c1ccc([N+](=O)[O-])cc1)C(=O)c1ccccc1	83 µM	41 µM
21 µM	25 µM	18 µM	CC(=O)OC/C(=C\c1ccccc1[N+](=O)[O-])C(=O)c1ccccc1	18 µM	26 µM
52 µM	78 µM	> 100 µM	CC(=O)OC/C(=C/c1ccccc1[N+](=O)[O-])C(=O)c1ccccc1	> 100 µM	> 100 µM
17 µM	20 µM	3.3 µM	O=C(OC/C(=C\c1ccc(Cl)cc1Cl)C(=O)c1ccccc1)c1ccccc1	17 µM	3.1 µM
5.4 µM	8.3 µM	29 µM	O=C(OC/C(=C/c1ccc(Cl)cc1Cl)C(=O)c1ccccc1)c1ccccc1	8.7 µM	26 µM
16 µM	22 µM	4.3 µM	O=C(OC/C(=C\c1ccccc1[N+](=O)[O-])C(=O)c1ccccc1)c1ccccc1	18 µM	3.9 µM
18 µM	30 µM	> 100 µM	O=C(OC/C(=C/c1ccccc1[N+](=O)[O-])C(=O)c1ccccc1)c1ccccc1	21 µM	> 100 µM
